pEC50, pIC50: −log10 of the molar value.
Experiments:
Hepatitis C virus [1] = assay: Antiviral activity against Hepatitis C virus genotype 1b expressing NS4B V105M mutant infected in human HuH7 cells after 48 hrs by luciferase reporter gene assay; assay type: functional, organism-based, Hepacivirus hominis; settings: Huh-7, 48 h
Hepatitis C virus [2] = assay: Antiviral activity against Hepatitis C virus genotype 1b expressing NS4B H94N mutant infected in human HuH7 cells after 48 hrs by luciferase reporter gene assay; assay type: functional, organism-based, Hepacivirus hominis; settings: Huh-7, 48 h
Hepatitis C virus [3] = assay: Antiviral activity against Hepatitis C virus genotype 1b infected in human HuH7 cells after 48 hrs by luciferase reporter gene assay; assay type: functional, organism-based, Hepacivirus hominis; settings: Huh-7, 48 h
Hepatitis C virus [4] = assay: Antiviral activity against Hepatitis C virus genotype 1a infected in human HuH7 cells after 48 hrs by luciferase reporter gene assay; assay type: functional, organism-based, Hepacivirus hominis; settings: subtype 1a, Huh-7, 48 h
[5] = Displacement of [3H]-3-(1-(3-chloro-6-isopropyl-8-(trifluoromethyl)imidazo[1,2-a]pyridine-2-carbonyl)piperidin-4-yl)oxazolidin-2-one from HCV genotype 1b C-terminal His-tagged NS4B (1 to 261 aa) expressed in baculovirus infected SF9 cells after overnight incubation; set-up: species or system Hepatitis C virus subtype 1b
Rattus norvegicus = assay: Prodrug conversion in CD rat assessed as 4-(3-chloro-6-cyclopropyl-8-(trifluoromethyl)imidazo[1,2-a]pyridine-2-carbonyl)-1-((trans)-4-hydroxycyclohexyl)piperazin-2-one level at 300 mg/kg, po; assay type: ADME, organism-based; set-up: dose 300 mg/kg, route oral; settings: in vivo
Method in brief: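 CD rats were given a single oral dose of 300 mg/kg of parent suspension or of prodrug. Plasma was assayed for the parent drug and for uncleaved prodrug.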

[6] = Lipophilicity, log D of the compound by chromatographic analysis; assay type: physicochemical
Method in brief: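 Lipophilicity was measured chromatographically and reported as ChromLogD; ≥6 replicates.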

Huh-7 = assay: Cytotoxicity against human HuH7 cells at 50 uM after 2 days by Cell Titer Glo assay; assay type: cell-based; settings: huh-7, 48 h
Method in brief: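 Huh7 cells were exposed to compound at 50 μM for 2 days and scored for cellular toxicity.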

Hepatitis C virus [7] = assay: Antiviral activity against wild-type Hepatitis C virus genotype 1a infected in PXB mouse assessed as log reduction in viral mRNA titer at 100 mg/kg, po bid every 12 hrs for 7 days relative to control; assay type: functional, Hepacivirus hominis, subtype 1a
Method in brief: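 PXB mice were infected with HCV genotype 1a wild-type virus and treated 5−8 weeks later (n = 4/group). Oral dosing b.i.d. for 7 days: prodrug at 10 or 30 mg/kg, or positive control at 100 mg/kg. Serum HCV RNA titers (viral load) were followed over the course of dosing.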

Row | Stability (Rattus norvegicus) | Compound | pEC50 (Hepatitis C virus [1]) | pEC50 (Hepatitis C virus [2]) | pEC50 (Hepatitis C virus [3]) | pEC50 (Hepatitis C virus [4]) | pIC50 [5] | chromatographic logD [6] | Activity (Huh-7) | FC (Hepatitis C virus [7])
1 |  | O=C(c1nc2c(C(F)(F)F)cc(C3CC3)cn2c1Cl)N1CCC2(OCC3(CC3)CO2)C(O)C1 (racemic) | 6.11 | 6.64 | 8.37 | 7.85 | 7.55 |  |  | 
2 | Stable | O=C(O)COCC(=O)O[C@H]1CC[C@H](N2CCN(C(=O)c3nc4c(C(F)(F)F)cc(C5CC5)cn4c3Cl)CC2=O)CC1 |  |  |  |  |  |  |  | 
3 |  | O=C(c1oc2c(C(F)(F)F)cc(C3CC3)cc2c1Cl)N1CCN([C@H]2CC[C@H](O)CC2)C(=O)C1 | 6.96 | 7.66 | 9.10 | 10.05 | 8.40 | 5.1 | Non-toxic | 
4 |  | O=C(c1nn2c(C(F)(F)F)cc(C3CC3)cc2c1Cl)N1CCN([C@H]2CC[C@H](O)CC2)C(=O)C1 | 6.51 | 7.49 | 8.70 | 9.52 | 7.92 | 4.1 | Non-toxic | 
5 |  | O=C(c1nn2c(C(F)(F)F)cc(C3CC3)cc2c1Cl)N1CCN([C@H]2C[C@@H]3C[C@@H]3[C@H]2O)C(=O)C1 | < 6.00 | < 6.00 | 7.85 | 7.39 | 7.74 |  |  | 
6 |  | O=C(c1nc2c(C(F)(F)F)cc(C3CC3)cn2c1Cl)N1CCN(C(=O)[C@H]2C[C@H](O)C2)CC1 | < 6.00 | 6.14 | 7.72 | 8.20 | 7.00 |  |  | 
7 |  | O=C(c1nn2c(C(F)(F)F)cc(C3CC3)cc2c1Cl)N1CCN(C(=O)[C@H]2C[C@H](O)C2)CC1 | < 6.00 | 6.48 | 8.08 | 8.70 | > 7.40 |  |  | 
8 |  | O=C(c1nn2c(C(F)(F)F)cc(C3CC3)cc2c1Cl)N1CCC2(OCC3(CC3)CO2)C(O)C1 (racemic) | 6.60 | 7.41 | 8.72 | 8.40 | 8.00 |  |  | 
9 |  | O=C(c1nc2c(C(F)(F)F)cc(C3CC3)cn2c1Cl)N1CCN([C@@H]2C[C@H]3C[C@H]3C2)C(=O)C1 | 7.23 | 7.70 | 9.00 | 8.85 | 7.24 |  |  | 
10 |  | O=C(c1nn2c(C(F)(F)F)cc(C3CC3)cc2c1Cl)N1CCN([C@H]2C[C@H]3C[C@H]3[C@H]2O)C(=O)C1 | < 6.00 | < 6.00 | 7.52 | 6.92 | 7.80 |  |  | 
11 | Stable | CN(C)CC(=O)O[C@H]1CC[C@H](N2CCN(C(=O)c3nc4c(C(F)(F)F)cc(C5CC5)cn4c3Cl)CC2=O)CC1 |  |  |  |  |  |  |  | 
12 |  | O=C(c1nc2c(C(F)(F)F)cc(C3CC3)cn2c1Cl)N1CCC(N2CCOC2=O)CC1 | < 6.00 | 6.43 | 7.92 | 8.08 | 7.12 |  |  | 
13 |  | O=C(c1nn2c(C(F)(F)F)cc(C3CC3)cc2c1Cl)N1CCN([C@@H]2C[C@@H]3C[C@@H]3[C@@H]2O)C(=O)C1 | < 6.00 | < 6.00 | 7.72 | 7.02 | 7.64 |  |  | 
14 | Stable | O=C(CO)O[C@H]1CC[C@H](N2CCN(C(=O)c3nc4c(C(F)(F)F)cc(C5CC5)cn4c3Cl)CC2=O)CC1 |  |  |  |  |  |  |  | 
15 |  | O=C(c1nn2c(C(F)(F)F)cc(C3CC3)cc2c1Cl)N1CCN([C@@H]2C[C@H]3C[C@H]3[C@H]2O)C(=O)C1 | 7.19 | 7.42 | 8.64 | 8.40 | 7.64 |  |  | 
16 |  | CNC(=O)c1c(-c2ccc(F)cc2)oc2cc(N(CCO)S(C)(=O)=O)c(C3CC3)cc12 [NESBUVIR] |  |  |  |  |  |  |  | 2.2
17 | Stable | CCC(=O)O[C@H]1CC[C@H](N2CCN(C(=O)c3nc4c(C(F)(F)F)cc(C5CC5)cn4c3Cl)CC2=O)CC1 |  |  |  |  |  |  |  | 
18 |  | O=C(c1nn2c(C(F)(F)F)cc(C3CC3)cc2c1Cl)N1CCC(N2CCOC2=O)CC1 | 6.43 | 7.03 | 8.30 | 8.70 | 7.43 |  |  | 
19 |  | Cn1c(C(=O)N2CCN([C@H]3CC[C@H](O)CC3)C(=O)C2)nc2c(C(F)(F)F)cc(C3CC3)cc21 | 6.64 | 6.82 | 8.52 | 9.30 | 7.62 | 4.3 | Non-toxic | 
20 |  | O=C(c1nn2c(C(F)(F)F)cc(C3CC3)cc2c1Cl)N1CCN([C@@H]2C[C@H]3C[C@H]3[C@@H]2O)C(=O)C1 | 6.40 | 7.19 | 8.31 | 8.10 | 7.74 |  |  | 
